# Wee1 degr inh: Wee1 degradation inhibitors, primary screen, cell-based, HeLa, Wee1K328M-luciferase, luminescence; reporter increase, % at 5 µM; Wee1-like protein kinase (Homo sapiens), P30291; 220,000 compounds, 1.2% hits; HeLa Luc-Wee1K328M stability; 100% = proteasome inhibitor MG132 effect;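 active = activation above the mean of all tested compounds plus 3 SD, set per screening run, cut at about 8.8% in these data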;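 note: cells exposed to compound for 20 h before luminescence read; 0% = DMSO alone and 100% = MG132 at 30 µM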
# Target sequence (P30291 whole entry K328M): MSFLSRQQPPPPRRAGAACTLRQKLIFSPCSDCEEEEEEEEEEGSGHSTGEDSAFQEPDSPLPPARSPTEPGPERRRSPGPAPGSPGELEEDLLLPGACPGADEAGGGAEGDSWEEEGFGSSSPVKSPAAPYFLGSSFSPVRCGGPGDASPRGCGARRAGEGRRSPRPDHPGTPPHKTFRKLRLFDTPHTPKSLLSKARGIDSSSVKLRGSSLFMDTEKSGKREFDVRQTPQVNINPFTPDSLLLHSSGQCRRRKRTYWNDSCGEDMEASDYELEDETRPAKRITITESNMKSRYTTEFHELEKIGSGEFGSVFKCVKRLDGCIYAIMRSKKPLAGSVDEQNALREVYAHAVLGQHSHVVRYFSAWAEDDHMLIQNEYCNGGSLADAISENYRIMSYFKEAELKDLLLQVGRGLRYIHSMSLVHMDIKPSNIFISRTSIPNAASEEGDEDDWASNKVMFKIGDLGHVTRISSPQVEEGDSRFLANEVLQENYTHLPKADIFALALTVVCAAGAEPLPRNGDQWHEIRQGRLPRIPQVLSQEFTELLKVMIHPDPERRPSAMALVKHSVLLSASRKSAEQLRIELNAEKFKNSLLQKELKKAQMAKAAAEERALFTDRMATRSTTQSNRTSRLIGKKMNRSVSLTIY
# RBBP9 inh: human RBBP9 inhibitors, primary screen, biochemical, fluorescence polarization, FP-Rh probe, HTS; recombinant RBBP9; Serine hydrolase RBBP9 (Homo sapiens), O75884; 220,000 compounds, 0.2% hits; inhibition, % at 7.94 µM; AID 1515, 2009;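 active = inhibition above the campaign mean of all tested compounds plus 3 SD, cut at about 14% in these data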;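 note: plate controls were DMSO wells with RBBP9 for no effect and wells lacking RBBP9 protein for full effect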
#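 Test system – recombinant human RBBP9 · Input – RBBP9 2.5 µM in dispensing solution, pre-mixing · Medium – Tris buffer pH 8.0, NaCl, Pluronic · Schedule – preincubation 30 min plus labeling 45 min at 25 °C · Measured by – fluorescence polarization · Measure – % inhibition · Controls – DMSO and no-protein wells · Replicates – one well per compound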
# Rad51 HR inh: human RAD51 strand exchange inhibitors, primary screen, biochemical, fluorescence; inhibition, % at 10 µM; AID 1385, 2008; hRad51 DNA strand exchange, fluorescence dequenching; 200,000 compounds, 0.085% hits;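 active = inhibition above 40% at the single screening dose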;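 note: 0% = DMSO control wells and 100% = blanks with heterologous ssDNA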
#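 Material: human Rad51–ssDNA filaments; Probe or stimulus: labelled 47-mer dsDNA for strand exchange; Doses: single 10 µM dose; Incubation: 37 °C 15-min filament assembly, 30-min compound preincubation, 15-min exchange; Technique: FRET fluorescence dequenching, excitation 485 nm, emission 520 nm; Measure: Fluorescence-based percent inhibition, control- and blank-normalised; Benchmarks: plate control and blank wells.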
# DNA FID counter: compounds displacing fluorescent DNA intercalator, primary screen, artefact control for HCV NS3 helicase inhibitor project, biochemical, FID fluorescence | DNA fluorescent intercalator displacement | inhibition, % at 7.9 µM | 290,000 compounds, 0.17% hits | AID 1845, 2009; in the data active = inhibition above about 37%;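 note: 0% = vehicle and 100% = reference compound; higher means more ethidium bromide displaced from hairpin DNA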
# Wee1 degr conf: Wee1 degradation inhibitors, confirmation, cell-based, HeLa, Wee1K328M-luciferase, luminescence, triplicate. shares compounds with Wee1 degr inh. HeLa Luc-Wee1K328M degradation; vehicle 0%, proteasome-blocked wells 100%. activation, % at 5 µM. 1,100 compounds, 4% hits. AID 1410, 2008; in the data active = activation above about 8.9%
# Starred values were filed as active, the others as inactive; . = not tested or not shown. Sampled rows, rich in hits. Any-hit rate of the full collection: about 1.2%.
SMILES,Wee1 degr inh,RBBP9 inh,Rad51 HR inh,DNA FID counter,Wee1 degr conf
COc1ccc(OCC(O)Cn2c(=N)n(CCN3CCCCC3)c3ccccc32)cc1 (configuration not stated),14.3*,0.9,16.1,31.1,-2.6
COCCN(Cc1cccs1)S(=O)(=O)c1ccc(-c2ccc(=O)[nH]n2)s1,.,.,.,-25.3,.
CC(=O)Nc1ccc(CC(=O)NCCC(c2ccccc2)c2ccccc2)cc1,.,.,.,-31.9,.
Cc1ccc(C(=O)NC2=NCCS2)cc1,15.7*,-4.5,-4.7,-15.2,-2.6
CCNC(=S)N1CCN(CC(=O)Nc2ccc(OC)cc2)CC1,12.3*,3.1,-3.8,-3.5,-1.4
COc1ccc(-c2nc(CCl)cs2)cc1,12.2*,4.8,-1.9,-2.9,3.0
O=C(O)/C(=C/c1ccco1)NC(=O)c1ccccc1,0.1,-2.5,.,-5.0,.
O=C(CCn1c(=O)oc2ccccc21)NCCC1=CCCCC1,17.3*,-1.3,1.8,-11.5,-1.0
O=C(O)CNC(=O)CC1S/C(=N/N=C2/NC(=O)CS2)NC1=O (configuration not stated),12.6*,-10.9,-85.7,-8.6,-0.9
C=CCn1c(SCc2cc(=O)n3cc(C)ccc3n2)nnc1-c1ccc(F)cc1,15.1*,-8.0,21.7,-32.5,2.0
O=C1CC(C(=O)Nc2ccc(F)c(Cl)c2)N=C(N2CCCCC2)N1 (configuration not stated),3.6,6.5,-0.1,-3.3,.
Cc1nc2c3ccccc3n(CCN3CCCCC3)c2s1,1.2,-8.1,.,3.7,.
Cc1ccc(-n2cc(C(=O)c3cc(Cl)ccc3O)cc(C#N)c2=O)cc1,3.4,-3.2,-21.9,-10.7,.
CNC(=S)N(Cc1ccc(OC)cc1)Cc1cc2ccc(C)cc2[nH]c1=O,-2.6,-2.0,-19.0,-3.7,.
Cc1ccc2nc(-c3ccc(NC(=O)c4ccco4)cc3)[nH]c2c1,29.3*,-12.8,-0.7,13.4,8.5
CS(=O)(=O)Nc1ccc(C(=O)Nc2ccc(S(=O)(=O)N3CCCC3)cc2)cc1,12.8*,-1.4,-3.3,-5.8,0.7
O=C(/C=C/c1c(F)cccc1Cl)Nc1ncccn1,4.8,-3.1,-3.8,-2.1,.
CCOc1ccc(C(=O)CSCCC(=O)O)cc1,2.3,6.0,12.0,-3.1,.
COc1ccc(OC)c(-c2cc(C3CCN(C(=O)OC(C)(C)C)CC3)[nH]n2)c1,1.6,-8.1,.,-32.2,.
CCN(CC)c1ccc(NC(=O)c2cnccn2)cc1S(=O)(=O)Nc1ccc(OC)cc1,11.5*,-7.3,.,-28.4,3.0
Cc1ccc(Nc2nc(-c3ccc(S(=O)(=O)N4CCOCC4)cc3)cs2)cc1Cl,0.9,-3.9,.,1.3,.
Cc1cccc(C(=O)NCCCNC(=O)c2cccc(C)c2)c1,.,.,.,-26.6,.
Cc1cccc(-n2cc(-c3ccccc3)c3c(NN4CCOCC4)ncnc32)c1,23.8*,-6.3,-4.7,-35.5,1.1
CN1/C(=C\C(=O)Nc2cccc(Cl)c2)C(C)(C)c2ccccc21,19.3*,-7.3,-6.4,4.6,-0.6
O=C(CCn1c(=O)oc2ccccc21)NCCN1CCc2ccccc2C1,-1.7,-5.2,-4.1,5.1,.
SMILES,Wee1 degr inh,RBBP9 inh,Rad51 HR inh,DNA FID counter,Wee1 degr conf
CN1CC(=O)N2[C@H](c3ccc4c(c3)OCO4)c3[nH]c4ccccc4c3C[C@@H]2C1=O,2.7,-7.4,-2.8,-9.7,.
Cc1ccc(Nc2c(-c3ccco3)nc3nc(C)cc(C)n23)cc1,31.4*,-4.2,7.9,-13.9,0.0
COc1cccc(/C=N/NC(=O)CN(C2=NS(=O)(=O)c3ccccc32)c2ccccc2)c1,12.4*,-5.5,.,-18.2,-0.2
CC(C)N(Cc1ccccc1)C(=O)CSc1nccn1C,11.9*,-0.6,-6.0,0.6,-0.4
Cc1ccccc1Nc1ccc(S(=O)(=O)N2CCOCC2)cc1[N+](=O)[O-],0.9,-4.2,10.1,-15.5,.
CC1=CC(c2ccccc2)n2nnnc2N1 (configuration not stated),11.6*,-7.2,-5.2,-6.1,3.8
COc1ccccc1N1CCN(/N=C/C=C\c2ccco2)CC1,24.1*,-6.2,6.9,-21.2,2.2
Cc1ccc(CN2C(=O)CCC2C(=O)NCCCN2CCOCC2)cc1 (configuration not stated),1.4,-10.0,-2.8,0.8,.
O=[N+]([O-])c1ccc(S(=O)(=O)N2CCN=C2SCc2cccnc2)cc1,12.1*,-2.1,22.7,-5.8,-0.9
O=C(Nc1ccsn1)c1ccc(Cl)cc1Cl,2.2,-15.7,-27.7,-2.3,.
CCOC(=O)C(C)Sc1nc2c(c(=O)[nH]c(=O)n2C)n1C/C=C(/C)Cl (configuration not stated),11.8*,-0.8,2.1,-28.2,-3.0
CN1CCN(c2ncnc3c2cnn3-c2ccc(Cl)cc2)CC1,13.4*,-5.7,-7.7,4.8,-7.2
COC(=O)C(CC(C)C)NC(=O)/C=C/c1ccc(Cl)cc1 (configuration not stated),1.5,-4.0,11.2,-15.4,.
C=CCOc1ccc(/C=C2\SC(N3CCCCC3)=NC2=O)cc1,.,.,.,-34.3,.
O=C(Nc1ccc(O)cc1)/C(=C/c1ccco1)NC(=O)c1ccccc1,11.8*,5.4,-1.5,-0.7,2.2
Cn1c(=NC(=O)c2ccccc2[N+](=O)[O-])sc2cccc(F)c21,16.8*,1.4,.,-0.3,-0.4
Cc1ccc(C)c(S(=O)(=O)N2CCCOC2CNC(=O)C(=O)NCc2ccncc2)c1 (configuration not stated),0.7,-3.9,4.4,-12.5,.
Cc1cc(Cl)ccc1NC(=S)Nc1ccccn1,15.2*,0.5,-1.6,-7.6,11.9*
Cc1ccc(SCCN2CCN(CC(C)C)CCC2=O)cc1,.,.,6.7,.,.
O=C(CNC(=O)c1cccc(F)c1)OCC(=O)N1CCCCC1,14.8*,-8.0,2.3,-1.2,0.4
O=C(Nc1cccc2ccccc12)c1ccccc1NS(=O)(=O)c1cccc2cccnc12,2.2,-3.9,4.0,-22.6,.
COc1ccc(Cc2nc3ccc(C(=O)N4CCN(C)C(C)C4)cc3o2)cc1OC (configuration not stated),.,.,.,-8.4,.
CC12CC(NC(=O)N1c1cccc(C(=O)N3CCCCC3)c1)c1ccccc1O2 (configuration not stated),.,.,.,-42.0,.
CCN(CC)CCCN(Cc1cc2cc3c(cc2[nH]c1=O)OCO3)C(=O)Nc1ccccc1OC,-0.8,-0.1,7.8,20.0,.
Cc1ccsc1/C=C1/CN(C)Cc2c1nc1ccccc1c2C(=O)O,11.1*,-2.7,-4.0,-7.8,-0.7
CCOC(=O)[C@@H]1[C@H]2COc3ccccc3[C@@H]2N2C(=O)N(c3cccc(Cl)c3)C(=O)[C@]12C,.,.,.,-39.3,.
C(=N\Nc1nc2ccccc2[nH]1)/c1ccccc1,0.6,0.3,-4.8,19.0,.
